ChEMBL document CHEMBL1156597, “Structure-activity relationship of kahalalide F synthetic analogues” (J Med Chem, 2008)

Legend:
[1] = test system: LoVo; experiment: Cytotoxicity against human LoVo cells after 48 hrs by SRB assay; format: functional; settings: for CC50: read-out: LC50 (the source's name)
[2] = test system: PANC-1; experiment: Cytotoxicity against human PANC1 cells after 48 hrs by SRB assay; format: functional; settings: PANC-1, 48 h; for CC50: read-out: LC50 (the source's name)
In short: (§1)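 Cells grown in RPMI 1640 with 10% FBS and penicillin/streptomycin at 37 °C and 5% CO₂, trypsinized, then seeded at 5 × 10³/well. After 18 h drug-free attachment, samples in DMSO/EtOH/PBS (0.5:0.5:99) were added for 48 h continuous exposure. Cells were fixed with cold TCA (1 h, 4 °C) and stained with SRB (10 min). Tris-solubilized stain read at 490 nm. Triplicate wells, mean ± SD; GI₅₀ derived.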

[3] = test system: A549; experiment: Cytotoxicity against human A549 cells after 48 hrs by SRB assay; format: functional, cell-based; settings: Homo sapiens, A549, 48 h; in short: as §1
[4] = test system: HT-29; experiment: Cytotoxicity against human HT29 cells after 48 hrs by SRB assay; format: functional, cell-based; settings: Homo sapiens, HT-29, 48 h; for CC50: read-out: LC50 (the source's name); in short: as §1
[5] = test system: K562; experiment: Cytotoxicity against human K562 cells after 48 hrs by SRB assay; format: functional; settings: K562, 48 h; for CC50: read-out: LC50 (the source's name); in short: as §1
[6] = test system: SK-BR-3; experiment: Cytotoxicity against human SKBR3 cells after 48 hrs by SRB assay; format: functional; settings: SK-BR-3, 48 h; for CC50: read-out: LC50 (the source's name); in short: as §1
[7] = Cytotoxicity against human IGROV cells after 48 hrs by SRB assay; format: functional; settings: for CC50: read-out: LC50 (the source's name); in short: as §1
[8] = Cytotoxicity against human HeLa-APL cells after 48 hrs by SRB assay; format: functional; in short: as §1
[9] = Cytotoxicity against human IGROV-ET cells after 48 hrs by SRB assay; format: functional; settings: for CC50: read-out: LC50 (the source's name); in short: as §1
[10] = test system: DU-145; experiment: Cytotoxicity against human DU145 cells after 48 hrs by SRB assay; format: functional, cell-based; settings: Homo sapiens, DU-145, 48 h; for CC50: read-out: LC50 (the source's name); in short: as §1
[11] = test system: LoVo; experiment: Cytotoxicity against human doxorubicin resistant LoVo cells after 48 hrs by SRB assay; format: functional; settings: for CC50: read-out: LC50 (the source's name); in short: as §1
[12] = test system: SK-MEL-28; experiment: Cytotoxicity against human SK-MEL-28 cells after 48 hrs by SRB assay; format: functional, cell-based; settings: Homo sapiens, SK-MEL-28, 48 h; for CC50: read-out: LC50 (the source's name); in short: as §1
[13] = test system: HeLa; experiment: Cytotoxicity against human HeLa cells after 48 hrs by SRB assay; format: functional; settings: for CC50: read-out: LC50 (the source's name); in short: as §1

| Compound | GI50 [1] | TGI [1] | CC50 [1] | CC50 [2] | LC50 [3] | CC50 [4] | CC50 [5] | GI50 ([6]; read-out: GI50) | CC50 [6] | GI50 [7] | GI50 ([7]; read-out: GI50) | CC50 [7] | GI50 [8] | LC50 (concentration giving 50% net cell kill) [8] | TGI [8] | CC50 [9] | GI50 ([10]; read-out: GI50) | CC50 [10] | GI50 [11] | TGI [11] | further results |
| --- | --- | --- | --- | --- | --- | --- | --- | --- | --- | --- | --- | --- | --- | --- | --- | --- | --- | --- | --- | --- | --- |
| C/C=C1\NC(=O)[C@H](Cc2ccccc2)NC(=O)[C@@H](C(C)C)NC(=O)[C@@H]([C@H](C)CC)NC(=O)[C@H](NC(=O)[C@H](NC(=O)[C@H](CCCNC(=O)CCOCCOCCNC(=O)OCC2c3ccccc3-c3ccccc32)NC(=O)[C@H]2CCCN2C(=O)[C@H](NC(=O)[C@@H](NC(=O)[C@@H](NC(=O)[C@H](NC(=O)CCCC(C)C)C(C)C)[C@@H](C)O)C(C)C)C(C)C)[C@H](C)CC)[C@H](C)OC(=O)[C@H](C(C)C)NC1=O | 44.3 nM | 61.7 nM | 43.2 nM | 141 nM | 32 nM | 263 nM | 15.4 nM | 39.6 nM | 392 nM | 79.9 nM | 36.1 nM | 404 nM | 53.8 nM | 528 nM | 89.7 nM | 216 nM | 16.4 nM | 557 nM | 199 nM | 179 nM | GI50 [4]: 85.3 nM; TGI [4]: 117 nM; GI50 [6]: 53.4 nM; TGI [10]: 15.7 nM; CC50 [11]: 238 nM; GI50 [12]: 840 nM; GI50 ([12]; read-out: GI50): 68.4 nM; CC50 [12]: 10.3 nM; GI50 [13]: 56.4 nM; TGI [13]: 119 nM; CC50 [13]: 767 nM |
| C/C=C1\NC(=O)[C@H](Cc2ccccc2)N(C)C(=O)[C@@H](C(C)C)NC(=O)[C@@H]([C@H](C)CC)NC(=O)[C@H](NC(=O)[C@H](NC(=O)[C@H](CCCN)NC(=O)[C@H]2CCCN2C(=O)[C@H](NC(=O)[C@@H](NC(=O)[C@@H](NC(=O)[C@H](NC(=O)CC[C@@H](C)CC)C(C)C)[C@@H](C)O)C(C)C)C(C)C)[C@H](C)CC)[C@H](C)OC(=O)[C@H](C(C)C)NC1=O | 386 nM | 431 nM | 486 nM | 2000 nM | 999 nM | 220 nM | 1410 nM | 324 nM | 76.8 nM | 596 nM | 862 nM | 493 nM | 1110 nM | 936 nM | 1020 nM | 451 nM | 1230 nM | 1030 nM | 318 nM | 311 nM | GI50 [2]: 1920 nM; TGI [2]: 2100 nM; TGI [3]: 1130 nM; GI50 ([3]; read-out: GI50): 1300 nM; GI50 [4]: 274 nM; TGI [4]: 236 nM; GI50 [5]: 2140 nM; TGI [5]: 1730 nM; TGI [6]: 286 nM; GI50 [9]: 642 nM; GI50 ([9]; read-out: GI50): 999 nM; TGI [10]: 1130 nM; CC50 [11]: 305 nM; TGI [12]: 1270 nM; GI50 ([12]; read-out: GI50): 1350 nM; CC50 [12]: 1190 nM; GI50 [13]: 528 nM; TGI [13]: 766 nM; CC50 [13]: 781 nM |
| C/C=C1\NC(=O)[C@H](Cc2ccc(OC)cc2)NC(=O)[C@@H](C(C)C)NC(=O)[C@@H]([C@H](C)CC)NC(=O)[C@H](NC(=O)[C@H](NC(=O)[C@H](CCCN)NC(=O)[C@H]2CCCN2C(=O)[C@H](NC(=O)[C@@H](NC(=O)[C@@H](NC(=O)[C@H](NC(=O)CC[C@@H](C)CC)C(C)C)[C@@H](C)O)C(C)C)C(C)C)[C@H](C)CC)[C@H](C)OC(=O)[C@H](C(C)C)NC1=O | 320 nM | 285 nM | 106 nM | 1990 nM | 6420 nM | 45.4 nM | 1890 nM | 283 nM | 824 nM | 502 nM | 442 nM | 581 nM | 1010 nM | 1220 nM | 1160 nM | 465 nM | 858 nM | 1060 nM | 237 nM | 214 nM | GI50 [2]: 3120 nM; TGI [2]: 4340 nM; GI50 [3]: 557 nM; GI50 ([3]; read-out: GI50): 526 nM; TGI [6]: 284 nM; GI50 [9]: 384 nM; GI50 ([9]; read-out: GI50): 295 nM; GI50 [10]: 947 nM; CC50 [11]: 79.2 nM; TGI [12]: 1230 nM; GI50 ([12]; read-out: GI50): 1190 nM; CC50 [12]: 1280 nM; GI50 [13]: 766 nM; TGI [13]: 848 nM; CC50 [13]: 943 nM |
| C/C=C1\NC(=O)[C@H](Cc2ccc(Cl)c(Cl)c2)NC(=O)[C@@H](C(C)C)NC(=O)[C@@H]([C@H](C)CC)NC(=O)[C@H](NC(=O)[C@H](NC(=O)[C@H](CCCN)NC(=O)[C@H]2CCCN2C(=O)[C@H](NC(=O)[C@@H](NC(=O)[C@@H](NC(=O)[C@H](NC(=O)CC[C@@H](C)CC)C(C)C)[C@@H](C)O)C(C)C)C(C)C)[C@H](C)CC)[C@H](C)OC(=O)[C@H](C(C)C)NC1=O | 426 nM | 451 nM | 319 nM | 1810 nM | 6270 nM | 201 nM | 1850 nM | 283 nM | 1030 nM | 329 nM | 383 nM | 567 nM | 1020 nM | 1140 nM | 1080 nM | 539 nM | 266 nM | 734 nM | 299 nM | 248 nM | GI50 [2]: 2090 nM; TGI [2]: 1950 nM; GI50 [3]: 206 nM; GI50 ([3]; read-out: GI50): 110 nM; TGI [6]: 368 nM; GI50 [9]: 379 nM; GI50 ([9]; read-out: GI50): 246 nM; GI50 [10]: 370 nM; CC50 [11]: 134 nM; GI50 [12]: 852 nM; GI50 ([12]; read-out: GI50): 587 nM; CC50 [12]: 1210 nM; GI50 [13]: 493 nM; TGI [13]: 813 nM; CC50 [13]: 1100 nM |
